Reference: ChEMBL document CHEMBL3272244, “Synthesis and biological activity of two metabolites of 1-methyl-5-(1-methylethyl)-2-nitro-1 H-imidazole, an antiprotozoal agent” (J Med Chem, 1977)
≈ marks a conversion by molar mass, not a printed value.

Legend:
Staphylococcus aureus = assay: Antibacterial activity against Staphylococcus aureus Tour assessed as growth inhibition; type: functional
Clostridium perfringens = assay: Antibacterial activity against Clostridium perfringens ISS 30453 assessed as growth inhibition; type: functional
Escherichia coli = assay: Antibacterial activity against Escherichia coli SKF 12140 assessed as growth inhibition; type: functional
Trichomonas vaginalis [1] = assay: Antiprotozoal activity against Trichomonas vaginalis assessed as static effect; type: functional
Trichomonas vaginalis [2] = assay: Antiprotozoal activity against Trichomonas vaginalis assessed as cidal effect; type: functional
Trichomonas vaginalis [3] = assay: Antiprotozoal activity against Trichomonas vaginalis infected in po dosed mouse; type: functional
Trichomonas vaginalis [4] = assay: Ratio of compound ED50 to metronidazole ED50 for Trichomonas vaginalis infected in po dosed mouse; type: functional
[5] = Acute toxicity in po dosed mouse; type: organism-based; details: in vivo
Outline: (§1)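 Mice dosed with the agent. LD50 values were computed by the Litchfield and Wilcoxon method.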

[6] = Acute toxicity in ip dosed mouse; type: organism-based; details: in vivo; outline: as §1

Structure (SMILES) | MIC (Staphylococcus aureus) | MIC (Clostridium perfringens) | MIC (Escherichia coli) | MIC (Trichomonas vaginalis [1]) | MIC (Trichomonas vaginalis [2]) | ED50 (Trichomonas vaginalis [3]) | Ratio ED50 (Trichomonas vaginalis [4]) | LD50 [5] | LD50 [6]
CC(C)c1cnc([N+](=O)[O-])n1C | > 300 µg/mL | 5 µg/mL (≈ 29.6 µM) | > 300 µg/mL | 5 µg/mL (≈ 29.6 µM) | 20 µg/mL (≈ 118 µM) | 2.03 mg/kg | 0.17 | – | –
Cn1c(C(C)(C)O)cnc1[N+](=O)[O-] | 100 µg/mL (≈ 540 µM) | 25 µg/mL (≈ 135 µM) | 100 µg/mL (≈ 540 µM) | 6.2 µg/mL (≈ 33.5 µM) | 25 µg/mL (≈ 135 µM) | 2.5 mg/kg | 0.21 | 698 mg/kg | 475 mg/kg
COC(C)(C)c1cnc([N+](=O)[O-])n1C | 100 µg/mL (≈ 502 µM) | 100 µg/mL (≈ 502 µM) | > 100 µg/mL | 6.2 µg/mL (≈ 31.1 µM) | 50 µg/mL (≈ 251 µM) | – | 0.19 | – | 225 mg/kg
C=C(C)c1cnc([N+](=O)[O-])n1C | > 100 µg/mL | 3.1 µg/mL (≈ 18.5 µM) | > 100 µg/mL | 2 µg/mL (≈ 12 µM) | 10 µg/mL (≈ 59.8 µM) | 32.5 mg/kg | 3.25 | 350 mg/kg | –
Cn1c(C(C)(O)CO)cnc1[N+](=O)[O-] (stereo unspecified) | > 100 µg/mL | 5 µg/mL (≈ 24.9 µM) | > 100 µg/mL | 10 µg/mL (≈ 49.7 µM) | 20 µg/mL (≈ 99.4 µM) | > 80 mg/kg | >8 | > 1000 mg/kg | –
Cc1ncc([N+](=O)[O-])n1CCO [METRONIDAZOLE] | > 300 µg/mL | 0.5 µg/mL (≈ 2.92 µM) | > 300 µg/mL | 0.5 µg/mL (≈ 2.92 µM) | 5 µg/mL (≈ 29.2 µM) | 11.5 mg/kg | 1 | – | –
